Results published in ChEMBL document CHEMBL3797125, “Discovery of GluN2A-Selective NMDA Receptor Positive Allosteric Modulators (PAMs): Tuning Deactivation Kinetics via Structure-Based Design” (J Med Chem, 2016).
The source made the active and inactive calls. No cut-off for these calls is given here.

Key:
[1] = target: T1, Glutamate receptor 2 (Homo sapiens, UniProt P42262); test: Positive allosteric modulation of human GluA2 AMPAR flop isomer expressed in Dox-inducible cells measured every 5 mins by BD calcium indicator dye based-fluorescence analysis in presence of glutamate; assay type: cell-based
[2] = organism: Homo sapiens; test: Selectivity ratio of EC50 for human GluA2 AMPAR flip isomer to EC50 for GluN1/GluN2A NMDAR (unknown origin) expressed in Dox-inducible cells; assay type: cell-based
[3] = target: T2, Glutamate NMDA receptor; GRIN1/GRIN2A (Homo sapiens, UniProt Q05586+Q12879); test: Positive allosteric modulation of GluN1/GluN2A NMDAR (unknown origin) expressed in Dox-inducible cells measured every 5 mins by BD calcium indicator dye based-fluorescence analysis in presence of glutamate/glycine; assay type: cell-based
Summary of the method: (§1)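 GluN2A-containing NMDAR cell line, harvested, seeded, doxycycline 2 µg/mL overnight with 500 µM ketamine for protection, then washed and loaded with calcium dye for 50 min. Compound added at 2x concentration in 2x EC30 Glu (EC30 set daily from Glu dose-response); saturating Gly throughout; fluorescence recorded over 5 min.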

[4] = target: T1, Glutamate receptor 2; test: Positive allosteric modulation of human GluA2 AMPAR flip isomer expressed in Dox-inducible cells at 125 uM measured every 5 mins by BD calcium indicator dye based-fluorescence analysis in presence of glutamate; assay type: cell-based
[5] = target: T1, Glutamate receptor 2; test: Positive allosteric modulation of human GluA2 AMPAR flip isomer expressed in Dox-inducible cells measured every 5 mins by BD calcium indicator dye based-fluorescence analysis in presence of glutamate; assay type: cell-based
[6] = target: T2, Glutamate NMDA receptor; GRIN1/GRIN2A; test: Positive allosteric modulation of GluN1/GluN2A NMDAR (unknown origin) expressed in Dox-inducible cells at 125 uM measured every 5 mins by BD calcium indicator dye based-fluorescence analysis in presence of glutamate/glycine; assay type: cell-based; summary of the method: as §1
[7] = test system: human MDR1 (P-gp); test: Efflux ratio of permeability from basolateral to apical over apical to basolateral side in MDCK cells expressing human MDR1; assay type: ADME, cell-based, Canis lupus familiaris; details: dog
[8] = target: T1, Glutamate receptor 2; test: Positive allosteric modulation of human GluA2 AMPAR flop isomer expressed in Dox-inducible cells at 125 uM measured every 5 mins by BD calcium indicator dye based-fluorescence analysis in presence of glutamate; assay type: cell-based
[9] = Protein binding in mouse brain; assay type: ADME, tissue-based; details: read-out: PB (converted)
[10] = target: Ionotropic glutamate receptor NMDA 1/2C (Homo sapiens, UniProt Q05586+Q14957); test: Positive allosteric modulation of GluN1/GluN2C NMDAR (unknown origin) expressed in Dox-inducible cells by BD calcium indicator dye based-fluorescence analysis in presence of glutamate/glycine
[11] = Half life in mouse at 0.3 mg/kg, iv; assay type: ADME, organism-based; details: in vivo
[12] = test system: Plasma; test: Fraction unbound in mouse plasma at 10 mg/kg, po measured at 1 hr; assay type: ADME, organism-based; details: in vivo
[13] = Oral bioavailability in mouse at 10 mg/kg; assay type: ADME, organism-based; details: in vivo
[14] = Plasma protein binding in mouse; assay type: ADME, cell-free; details: read-out: PPB (converted)
[15] = target: Ionotropic glutamate receptor NMDA 1/2D (Homo sapiens, UniProt O15399+Q05586); test: Positive allosteric modulation of GluN1/GluN2D NMDAR (unknown origin) expressed in Dox-inducible cells by BD calcium indicator dye based-fluorescence analysis in presence of glutamate/glycine
[16] = Blood clearance in mouse at 0.3 mg/kg, iv; assay type: ADME, organism-based
[17] = target: Glutamate NMDA receptor; GRIN1/GRIN2B (Homo sapiens) (UniProt Q05586+Q13224); test: Positive allosteric modulation of GluN1/GluN2B NMDAR (unknown origin) expressed in Dox-inducible cells at 125 uM measured every 5 mins by BD calcium indicator dye based-fluorescence analysis in presence of glutamate/glycine; assay type: cell-based
Summary of the method: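 Doxycycline-induced (2 µg/mL, overnight, 500 µM ketamine) GluN2B-containing NMDAR cells, loaded with calcium dye for 50 min; compound added at 2x in 2x EC30 Glu, with saturating Gly; fluorescence recorded over 5 min. Max potentiation at 125 µM reported where no EC50 obtained; 30% denotes baseline (EC30 Glu).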

[18] = Lipophilicity, logD of the compound at pH 7.4; assay type: physicochemical; details: buffer
[19] = target: T2, Glutamate NMDA receptor; GRIN1/GRIN2A; test: Positive allosteric modulation of GluN1/GluN2A NMDAR (unknown origin) expressed in CHO cells assessed as slowing of deactivation kinetics at 10 uM by whole-cell voltage clamp electrophysiological analysis; assay type: cell-based
[20] = organism: Homo sapiens; test: Selectivity ratio of EC50 for human GluA2 AMPAR flop isomer to EC50 for GluN1/GluN2A NMDAR (unknown origin) expressed in Dox-inducible cells; assay type: cell-based
[21] = target: T2, Glutamate NMDA receptor; GRIN1/GRIN2A; test: Positive allosteric modulation of GluN1/GluN2A NMDAR (unknown origin) expressed in CHO cells assessed as slowing of deactivation kinetics at 100 uM by whole-cell voltage clamp electrophysiological analysis; assay type: cell-based
Summary of the method: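 Automated patch clamp of CHO cells expressing GluN1/GluN2A; sealed in high Mg2+ buffer, recorded whole-cell in zero Mg2+. Preincubation with PAM at 100 µM (or DMSO) plus 100 µM glycine for several minutes, then rapid switch to 100 µM glutamate and back. Tau from monoexponential fit of current decay; fold deactivation = PAM tau / vehicle tau.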

T1 sequence (P42262 whole entry): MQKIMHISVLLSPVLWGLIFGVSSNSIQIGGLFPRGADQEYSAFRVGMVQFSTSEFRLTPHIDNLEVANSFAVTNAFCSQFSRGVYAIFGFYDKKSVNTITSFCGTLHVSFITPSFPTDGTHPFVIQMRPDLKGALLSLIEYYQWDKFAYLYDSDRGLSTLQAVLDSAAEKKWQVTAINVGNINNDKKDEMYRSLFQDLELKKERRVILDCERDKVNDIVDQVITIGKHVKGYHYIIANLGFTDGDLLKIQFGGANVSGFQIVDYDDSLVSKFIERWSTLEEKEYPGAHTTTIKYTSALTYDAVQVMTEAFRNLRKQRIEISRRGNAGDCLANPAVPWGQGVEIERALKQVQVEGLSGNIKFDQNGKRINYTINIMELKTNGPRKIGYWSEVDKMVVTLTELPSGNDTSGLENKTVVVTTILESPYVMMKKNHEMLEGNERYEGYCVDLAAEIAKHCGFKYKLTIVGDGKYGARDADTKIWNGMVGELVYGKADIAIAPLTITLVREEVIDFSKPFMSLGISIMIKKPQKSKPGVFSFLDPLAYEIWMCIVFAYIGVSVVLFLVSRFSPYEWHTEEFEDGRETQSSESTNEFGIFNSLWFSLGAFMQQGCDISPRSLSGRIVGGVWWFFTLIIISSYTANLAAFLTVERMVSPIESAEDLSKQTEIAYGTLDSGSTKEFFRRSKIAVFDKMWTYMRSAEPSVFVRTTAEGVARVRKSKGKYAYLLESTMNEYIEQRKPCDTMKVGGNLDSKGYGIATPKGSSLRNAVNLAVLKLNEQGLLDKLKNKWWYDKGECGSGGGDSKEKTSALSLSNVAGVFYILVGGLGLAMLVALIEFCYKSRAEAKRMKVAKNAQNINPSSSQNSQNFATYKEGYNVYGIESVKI
Ionotropic glutamate receptor NMDA 1/2D, sequence (O15399 whole entry, other chains not shown): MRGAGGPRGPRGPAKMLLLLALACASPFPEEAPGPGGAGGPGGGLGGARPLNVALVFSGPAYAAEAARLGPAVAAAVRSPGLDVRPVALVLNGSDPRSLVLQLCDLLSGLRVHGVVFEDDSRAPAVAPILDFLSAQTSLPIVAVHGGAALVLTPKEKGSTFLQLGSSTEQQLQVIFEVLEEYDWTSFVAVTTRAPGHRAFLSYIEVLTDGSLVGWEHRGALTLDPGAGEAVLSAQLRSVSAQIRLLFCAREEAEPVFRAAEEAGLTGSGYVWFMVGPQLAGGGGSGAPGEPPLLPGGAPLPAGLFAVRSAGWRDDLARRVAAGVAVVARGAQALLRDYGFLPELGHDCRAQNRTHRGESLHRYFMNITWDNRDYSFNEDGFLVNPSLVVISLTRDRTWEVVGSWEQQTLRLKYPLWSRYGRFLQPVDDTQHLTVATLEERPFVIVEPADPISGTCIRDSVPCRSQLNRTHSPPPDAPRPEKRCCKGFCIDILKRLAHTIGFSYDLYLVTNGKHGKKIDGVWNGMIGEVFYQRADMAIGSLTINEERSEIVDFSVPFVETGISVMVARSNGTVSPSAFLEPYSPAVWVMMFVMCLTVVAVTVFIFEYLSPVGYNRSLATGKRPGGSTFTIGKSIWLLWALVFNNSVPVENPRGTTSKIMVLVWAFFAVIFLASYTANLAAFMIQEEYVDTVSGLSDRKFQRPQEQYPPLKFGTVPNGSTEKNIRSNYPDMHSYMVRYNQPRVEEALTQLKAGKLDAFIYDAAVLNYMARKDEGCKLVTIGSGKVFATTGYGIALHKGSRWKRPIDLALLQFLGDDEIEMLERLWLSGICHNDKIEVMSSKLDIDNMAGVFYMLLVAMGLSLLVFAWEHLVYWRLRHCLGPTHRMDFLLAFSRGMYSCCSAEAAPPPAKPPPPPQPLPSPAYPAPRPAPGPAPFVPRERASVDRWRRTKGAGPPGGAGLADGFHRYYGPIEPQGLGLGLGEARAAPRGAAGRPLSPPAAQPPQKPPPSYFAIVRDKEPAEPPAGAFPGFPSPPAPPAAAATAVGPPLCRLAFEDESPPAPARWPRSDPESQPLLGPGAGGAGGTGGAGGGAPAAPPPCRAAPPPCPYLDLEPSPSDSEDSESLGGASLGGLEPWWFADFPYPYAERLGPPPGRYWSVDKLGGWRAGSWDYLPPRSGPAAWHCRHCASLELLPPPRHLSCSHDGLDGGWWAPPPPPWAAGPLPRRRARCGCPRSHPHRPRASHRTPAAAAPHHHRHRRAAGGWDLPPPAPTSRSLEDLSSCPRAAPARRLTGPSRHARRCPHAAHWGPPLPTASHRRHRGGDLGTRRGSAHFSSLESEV
Ionotropic glutamate receptor NMDA 1/2C, sequence (Q14957 whole entry, other chains not shown): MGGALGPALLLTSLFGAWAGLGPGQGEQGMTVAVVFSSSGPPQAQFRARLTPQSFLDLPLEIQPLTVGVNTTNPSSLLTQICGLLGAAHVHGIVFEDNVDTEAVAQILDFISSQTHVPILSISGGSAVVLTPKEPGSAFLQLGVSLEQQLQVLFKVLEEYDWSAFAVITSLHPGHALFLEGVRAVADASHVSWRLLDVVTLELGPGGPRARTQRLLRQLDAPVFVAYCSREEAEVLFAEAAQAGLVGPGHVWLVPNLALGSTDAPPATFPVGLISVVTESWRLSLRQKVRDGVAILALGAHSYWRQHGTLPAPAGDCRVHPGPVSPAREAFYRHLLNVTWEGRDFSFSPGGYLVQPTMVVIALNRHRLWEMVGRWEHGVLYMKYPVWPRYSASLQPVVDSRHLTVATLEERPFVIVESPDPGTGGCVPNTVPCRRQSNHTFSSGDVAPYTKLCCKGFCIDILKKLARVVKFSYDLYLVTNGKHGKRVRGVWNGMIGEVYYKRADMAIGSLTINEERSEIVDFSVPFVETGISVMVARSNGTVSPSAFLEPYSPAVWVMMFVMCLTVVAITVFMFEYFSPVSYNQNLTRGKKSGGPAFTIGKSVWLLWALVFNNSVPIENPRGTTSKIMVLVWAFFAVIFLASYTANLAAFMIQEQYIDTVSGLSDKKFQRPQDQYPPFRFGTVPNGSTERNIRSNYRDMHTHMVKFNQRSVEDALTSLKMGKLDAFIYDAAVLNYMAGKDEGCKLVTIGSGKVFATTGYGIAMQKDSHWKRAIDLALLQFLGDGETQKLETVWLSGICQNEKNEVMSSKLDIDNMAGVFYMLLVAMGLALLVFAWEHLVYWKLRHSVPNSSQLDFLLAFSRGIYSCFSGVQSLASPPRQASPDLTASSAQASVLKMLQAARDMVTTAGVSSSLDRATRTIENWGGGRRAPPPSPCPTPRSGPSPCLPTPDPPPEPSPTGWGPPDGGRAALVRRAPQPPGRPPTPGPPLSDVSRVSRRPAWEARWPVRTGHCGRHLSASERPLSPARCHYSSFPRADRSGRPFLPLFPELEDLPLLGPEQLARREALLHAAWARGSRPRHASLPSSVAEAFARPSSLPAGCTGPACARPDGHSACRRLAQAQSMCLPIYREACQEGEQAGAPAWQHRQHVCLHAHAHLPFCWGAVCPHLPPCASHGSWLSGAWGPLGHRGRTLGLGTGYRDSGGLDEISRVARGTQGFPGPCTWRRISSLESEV

Row | SMILES | EC50 [1] [µM] | EC50 [3] [µM] | %max [4] [%] | EC50 [5] [µM] | %max [6] [%] | efflux ratio [7] | %max [8] [%] | %max [17] [%] | other results
1 | CCNC(=O)c1c(C)sc2nc(Cn3nc(C(F)(F)F)cc3Cl)cc(=O)n12 | 73.2 | 0.436 | 8 | 37 | 120 | 11 | 16 |  | Ratio EC50 [2]: 100
2 | N#C[C@@H]1C[C@H]1c1c(C(F)(F)F)sc2nc(Cn3nc(C(F)(F)F)cc3Cl)cc(=O)n12 | 5.5 | 0.021 | 84 | 9.1 |  | 1.1 | 88 |  | fraction unbound [9]: 0.014; EC50 [10]: 7.4 µM; half-life [11]: 4 h; Cp(f) [12]: 17 nM; bioavailability [13]: 24%; fraction unbound [14]: 0.06; EC50 [15]: 6.2 µM; clearance [16]: 26 mL/min/kg
3 | CCCCc1nn2c(=O)cc(CN(CC)c3ccccc3)nc2s1 | 23.7 | 9.34 | 51 | 35.2 | 91 |  | 71 | 40 | 
4 | CCN(Cc1cc(=O)n2nc(C)sc2n1)c1ccc(F)cc1 | 0.83 | 0.9 | 92 | 3.3 | 150 | 1.4 | 99 | 48 | logD [18]: 2.9
5 | CCNC(=O)c1c(C)sc2nc(CN(CC)c3ccc(F)cc3)cc(=O)n12 |  | 0.093 | 10 |  | 184 | 5.1 | 28 |  | Activity [19]: Active
6 | CCN(Cc1cc(=O)n2nc(C)sc2n1)c1ccccc1 | 2 | 1.9 | 84 | 7.5 | 150 |  | 95 | 35 | 
7 | CCN(Cc1cc(=O)n2c(C(C)=O)c(C)sc2n1)c1ccc(F)cc1 | 9.4 | 0.088 | 13 |  | 173 | 1.1 | 55 |  | Ratio EC50 [20]: 100
8 | CCNC(=O)c1c(C)sc2nc(COc3ccc(F)cc3)cc(=O)n12 |  | 8.5 | 11 |  | 77 | 2 | 15 |  | Activity [21]: inactive
9 | C=C(C)c1c(C)sc2nc(CN(CC)c3ccc(F)cc3)cc(=O)n12 | 13 | 0.06 | 75 | 43.1 | 143 |  | 22 |  | Ratio EC50 [20]: > 100
